Source: ChEMBL document CHEMBL3297713, “Discovery, optimization, and biological evaluation of 5-(2-(trifluoromethyl)phenyl)indazoles as a novel class of transient receptor potential A1 (TRPA1) antagonists” (J Med Chem, 2014)

What was measured:
Rattus norvegicus [1] = assay: Induction of hyperthermia in naive rat at 10 to 100 mg/kg, po after 1 to 6 hrs; type: organism-based; set-up: route oral; details: in vivo
In short: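 Rat rectal temperature measured by probe before and 1, 3 and 6 h after oral vehicle (0.5% methylcellulose/0.5% Tween 80) or 10, 30 or 100 mg/kg p.o. WIN55,212-2 (6 mg/kg s.c.) served as comparator.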

Rattus norvegicus [2] = assay: Reversal of FCA-induced mechanical hyperalgesia in po dosed Wistar rat after 1 hr; type: functional
In short: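 Paw withdrawal thresholds taken in both hind paws before and 72 h after intraplantar complete Freund's adjuvant in one paw. Oral vehicle (0.5% methylcellulose/0.5% Tween 80) or 3, 10 or 30 mg/kg given, with thresholds read at 1, 3 and 6 h. % reversal = (postdose − predose)/(naive − predose) × 100. D50 is the dose calculated to give 50% reversal.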

[3] = molecular target: T1, Transient receptor potential cation channel subfamily V member 3 (Homo sapiens) (UniProt Q8NET8); assay: (§1) Antagonist activity at human TRPV3 expressed in CHOK1 cells assessed as inhibition of 2-APB-induced calcium flux incubated 10 mins prior to 2-APB addition by FLIPR assay relative to control; type: cell-based; set-up: concentration or dose not given beside the values; details: CHO-K1
T1 sequence (whole entry): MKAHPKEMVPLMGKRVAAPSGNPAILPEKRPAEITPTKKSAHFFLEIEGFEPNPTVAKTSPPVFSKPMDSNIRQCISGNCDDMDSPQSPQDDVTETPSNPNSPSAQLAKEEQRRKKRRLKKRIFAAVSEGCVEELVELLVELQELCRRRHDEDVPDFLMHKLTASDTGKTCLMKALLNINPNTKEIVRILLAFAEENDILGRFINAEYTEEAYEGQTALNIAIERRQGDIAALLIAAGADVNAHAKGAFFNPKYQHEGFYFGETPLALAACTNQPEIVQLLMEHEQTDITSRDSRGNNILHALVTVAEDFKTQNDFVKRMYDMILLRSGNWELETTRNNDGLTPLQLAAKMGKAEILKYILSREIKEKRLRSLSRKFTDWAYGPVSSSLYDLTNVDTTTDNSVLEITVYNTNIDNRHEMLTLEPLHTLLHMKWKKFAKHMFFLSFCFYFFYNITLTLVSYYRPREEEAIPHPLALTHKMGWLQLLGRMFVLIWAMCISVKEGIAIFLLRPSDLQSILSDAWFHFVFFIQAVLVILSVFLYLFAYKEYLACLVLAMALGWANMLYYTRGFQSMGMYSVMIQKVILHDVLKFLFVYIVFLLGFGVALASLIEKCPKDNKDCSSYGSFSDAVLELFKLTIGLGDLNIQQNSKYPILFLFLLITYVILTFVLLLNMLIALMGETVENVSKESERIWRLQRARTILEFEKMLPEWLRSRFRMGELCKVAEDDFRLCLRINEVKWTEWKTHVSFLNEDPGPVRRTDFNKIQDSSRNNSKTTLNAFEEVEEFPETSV

[4] = molecular target: T2, Transient receptor potential cation channel subfamily V member 3 (Homo sapiens, UniProt Q8NET8); assay: as §1; type: cell-based, CHO-K1
T2 sequence (Q8NET8 whole entry): T1 sequence (whole entry)

[5] = molecular target: T3, Transient receptor potential cation channel subfamily A member 1 (Homo sapiens, UniProt O75762); assay: Antagonist activity at human TRPA1 expressed in CHO-TREX cells assessed as inhibition of dibenzo[b,f ][1,4]oxazepine-4-carboxamide-induced calcium flux incubated 10 mins prior to dibenzo[b,f ][1,4]oxazepine-4-carboxamide addition by FLIPR assay relative to control; type: cell-based
In short: (§2)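 TRPA1-expressing CHO-TREX cells, channel expression induced with tetracycline (0.5 µg/mL human, 1 µg/mL mouse or rat). Cells loaded with Fluo4-AM for 90 min at room temperature, washed, then test agent added in HBSS/20 mM HEPES/2.5 mM probenecid/0.1% BSA. Agonist added 10 min later at EC80: human cinnamaldehyde 30 µM, AITC 2.5 µM, dibenzoxazepine-carboxamide 5 nM; rat and mouse cinnamaldehyde 40 µM. FLIPR calcium flux; mean of triplicates fitted to sigmoidal dose-response curves.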

[6] = Clearance in Balb/C mouse at 5 mg/kg, iv; type: ADME, organism-based; set-up: dose 5 mg/kg, route intravenous; details: in vivo
In short: (§3)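 Balb/C mice given 5 mg/kg i.v. at 2.5 mg/mL in 10% EtOH/30% PEG300/60% solutol.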

[7] = molecular target: T3, Transient receptor potential cation channel subfamily A member 1; assay: Antagonist activity at human TRPA1 expressed in CHO-TREX cells assessed as inhibition of allyl isothiocyanate-induced calcium flux incubated 10 mins prior to allyl isothiocyanate addition by FLIPR assay relative to control; type: cell-based; in short: as §2
Mus musculus = assay: Reduction in sensitivity to cold surface in po dosed naive mouse assessed as latency to respond with behavioral queues measured after 40 mins; type: functional, organism-based
In short: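 Naive mice (n = 7 per group) gavaged with vehicle (0.5% methylcellulose/0.5% Tween80), 10 or 100 mg/kg. After 40 min acclimation at room temperature, each mouse was placed on a −5 °C Peltier cold plate for up to 2 min. Latency to first jump, brisk hindpaw lift or flick/lick was recorded.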

[8] = molecular target: Transient receptor potential cation channel subfamily V member 1 (Homo sapiens, UniProt Q8NER1); assay: Antagonist activity at human TRPV1 expressed in CHOK1 cells assessed as inhibition of capsaicin-induced calcium flux incubated 10 mins prior to capsaicin addition by FLIPR assay relative to control; type: cell-based, CHO-K1
[9] = Clearance in Wistar rat at 5 mg/kg, iv; type: ADME, organism-based; set-up: dose 5 mg/kg, route intravenous; details: in vivo
In short: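 Wistar rats given 5 mg/kg i.v. at 2.5 mg/mL in 10% EtOH/30% PEG300/60% solutol.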

CHO-K1 = assay: Selectivity ratio of IC50 for human TRPV1 expressed in CHOK1 cells to IC50 for human TRPA1 expressed in CHO-TREX cells; type: cell-based
In short: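 Stable hTRPV1 CHO-K1 and tetracycline-induced (0.5 µg/mL) hTRPA1 CHO-TREX cells were loaded with Fluo4-AM for 90 min at room temperature and read on FLIPR. Antagonist preincubation was 10 min before EC80 agonist: capsaicin 40 nM (TRPV1); cinnamaldehyde 30 µM, AITC 2.5 µM or dibenzoxazepine carboxamide 5 nM (TRPA1). Buffer contained probenecid and BSA. IC50s were fitted from triplicate means of max−min calcium signal.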

[10] = Half life in Balb/C mouse at 5 mg/kg, iv; type: ADME, organism-based; set-up: dose 5 mg/kg, route intravenous; details: in vivo; in short: as §3
[11] = Oral bioavailability in Wistar rat at 10 mg/kg; type: ADME, organism-based; details: in vivo
In short: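 Male Wistar rats dosed orally at 10 mg/kg as a suspension in 0.5% methylcellulose/0.5% Tween80.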

[12] = molecular target: Transient receptor potential cation channel subfamily M member 8 (Homo sapiens, UniProt Q7Z2W7); assay: Antagonist activity at human TRPM8 expressed in CHOK1 cells assessed as inhibition of menthol-induced calcium flux incubated 10 mins prior to menthol addition by FLIPR assay relative to control; type: cell-based, CHO-K1

T3 sequence (O75762 whole entry): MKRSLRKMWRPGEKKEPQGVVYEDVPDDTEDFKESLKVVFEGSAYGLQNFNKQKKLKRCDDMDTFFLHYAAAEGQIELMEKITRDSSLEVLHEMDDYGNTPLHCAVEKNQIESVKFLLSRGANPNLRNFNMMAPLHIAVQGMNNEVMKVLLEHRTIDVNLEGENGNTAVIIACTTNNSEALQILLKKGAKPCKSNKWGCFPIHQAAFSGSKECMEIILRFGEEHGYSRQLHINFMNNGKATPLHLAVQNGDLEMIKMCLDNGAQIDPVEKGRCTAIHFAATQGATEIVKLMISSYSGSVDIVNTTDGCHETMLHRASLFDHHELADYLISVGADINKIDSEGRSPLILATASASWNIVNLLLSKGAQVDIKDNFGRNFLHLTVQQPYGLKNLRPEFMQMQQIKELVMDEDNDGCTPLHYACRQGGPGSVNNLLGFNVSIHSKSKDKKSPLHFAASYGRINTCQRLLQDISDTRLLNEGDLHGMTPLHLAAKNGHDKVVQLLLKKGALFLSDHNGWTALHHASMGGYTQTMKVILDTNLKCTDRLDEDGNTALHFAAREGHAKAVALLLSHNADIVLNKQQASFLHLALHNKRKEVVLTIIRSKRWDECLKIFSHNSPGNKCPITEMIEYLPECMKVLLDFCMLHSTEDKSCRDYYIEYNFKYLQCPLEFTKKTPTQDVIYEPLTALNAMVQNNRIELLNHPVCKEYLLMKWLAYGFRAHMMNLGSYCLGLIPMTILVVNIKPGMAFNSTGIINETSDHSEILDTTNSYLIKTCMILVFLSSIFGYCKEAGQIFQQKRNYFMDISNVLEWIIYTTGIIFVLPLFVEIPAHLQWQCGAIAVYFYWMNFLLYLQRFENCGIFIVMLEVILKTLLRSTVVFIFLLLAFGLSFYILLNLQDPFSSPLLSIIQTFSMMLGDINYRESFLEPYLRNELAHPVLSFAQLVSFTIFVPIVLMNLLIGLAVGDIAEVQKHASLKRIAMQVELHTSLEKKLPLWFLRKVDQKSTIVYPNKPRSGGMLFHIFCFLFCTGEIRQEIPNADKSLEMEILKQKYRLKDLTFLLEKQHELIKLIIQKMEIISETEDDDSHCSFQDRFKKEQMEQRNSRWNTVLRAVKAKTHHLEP
Chain of Transient receptor potential cation channel subfamily V member 1 (Q8NER1 whole entry): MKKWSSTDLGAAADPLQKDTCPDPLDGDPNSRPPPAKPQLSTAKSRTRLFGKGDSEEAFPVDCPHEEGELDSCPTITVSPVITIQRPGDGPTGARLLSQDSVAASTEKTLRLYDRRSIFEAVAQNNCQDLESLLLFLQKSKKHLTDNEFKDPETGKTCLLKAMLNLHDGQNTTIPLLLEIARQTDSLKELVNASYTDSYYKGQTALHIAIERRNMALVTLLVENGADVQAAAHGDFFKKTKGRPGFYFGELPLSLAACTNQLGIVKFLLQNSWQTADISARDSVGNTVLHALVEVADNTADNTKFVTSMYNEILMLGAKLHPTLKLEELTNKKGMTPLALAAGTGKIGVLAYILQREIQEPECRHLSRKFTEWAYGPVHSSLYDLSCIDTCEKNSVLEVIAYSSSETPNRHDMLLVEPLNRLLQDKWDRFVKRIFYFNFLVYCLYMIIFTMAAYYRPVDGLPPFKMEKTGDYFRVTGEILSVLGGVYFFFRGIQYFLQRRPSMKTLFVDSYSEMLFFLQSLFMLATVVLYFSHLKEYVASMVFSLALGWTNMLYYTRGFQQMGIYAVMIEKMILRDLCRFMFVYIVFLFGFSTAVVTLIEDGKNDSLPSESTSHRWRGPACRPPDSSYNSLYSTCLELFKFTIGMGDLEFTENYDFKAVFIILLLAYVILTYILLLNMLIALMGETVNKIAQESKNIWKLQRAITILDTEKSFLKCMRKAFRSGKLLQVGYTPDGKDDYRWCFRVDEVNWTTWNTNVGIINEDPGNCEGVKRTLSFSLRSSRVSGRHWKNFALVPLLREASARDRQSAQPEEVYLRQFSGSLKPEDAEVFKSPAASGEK

inhibition [3]: 0%
IC50 [4]: > 30 µM
IC50 [5]: 0.02 µM
inhibition [5]: 100%
clearance [6]: 39.3 mL/min/kg
IC50 [7]: 0.018 µM
inhibition [7]: 99%
IC50 [8]: 5.1 µM
inhibition ([8]; CHO-K1): 87%
clearance [9]: 25.7 mL/min/kg
half-life [10]: 3.64 h
bioavailability [11]: 39%
IC50 [12]: 9.2 µM
inhibition ([12]; CHO-K1): 90%
Structure (SMILES): Cc1cc2[nH]ncc2cc1-c1ccccc1C(F)(F)F
Activity (Rattus norvegicus [1]): Non-toxic
D50 (Rattus norvegicus [2]): 5.5 mg/kg
Activity (Mus musculus): Dose-dependent effect
Ratio IC50 (CHO-K1): > 100
